The target of the assay is T1, murine ovastacin (Mus musculus, UniProt Q6HA09).
T1 sequence (Q6HA09 86-435 limits assumed): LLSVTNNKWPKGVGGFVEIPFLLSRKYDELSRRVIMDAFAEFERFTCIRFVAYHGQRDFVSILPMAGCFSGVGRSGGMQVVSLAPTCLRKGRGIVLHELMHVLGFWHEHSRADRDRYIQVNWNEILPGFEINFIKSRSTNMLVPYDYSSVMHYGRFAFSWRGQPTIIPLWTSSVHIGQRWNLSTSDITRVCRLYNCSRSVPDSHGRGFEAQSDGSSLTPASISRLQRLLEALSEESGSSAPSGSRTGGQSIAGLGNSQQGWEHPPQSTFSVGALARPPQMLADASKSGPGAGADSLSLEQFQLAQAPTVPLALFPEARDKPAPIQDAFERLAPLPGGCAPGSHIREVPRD
The assay can be described thus: fluorogenic enzyme activity assay, inhibition of murine ovastacin. Type of assay: biochemical. The essentials: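 Recombinant mouse ovastacin was activated with human plasmin (30 min, 10:1 molar ratio). Active enzyme was 1 nM, set by titration with murine fetuin-B. Buffer: 150 mM NaCl, 50 mM Tris·HCl pH 7.4, 0.01% Brij-35, at 37 °C; inhibitors were in DMSO. Reactions started with 25 μM Edans/Dabcyl peptide substrate (final DMSO 1.4%). Initial rates were read ≥1000 s, then proteinase K gave full-turnover calibration. Apparent Ki came from the Morrison equation; two independent experiments, in triplicate.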

Usually Ki stands for the equilibrium dissociation constant of an inhibitor or competing ligand from its target.

Regarding `O=C(CCN(Cc1ccc(Cl)cc1F)Cc1ccc(Cl)c(O)c1F)NO` [Compound 12], the Ki is 0.75 ± 0.04 µM. For the molecule `O=C(CCN(Cc1ccc2c(c1)OCO2)Cc1ccc(Cl)c(O)c1F)NO` [Compound 13], the Ki was found to be 0.68 ± 0.02 µM. On to `O=C(CCN(Cc1ccc2c(c1)OCO2)Cc1ccc(Cl)cc1F)NO` [Compound 14], for which the Ki is 1.96 ± 0.08 µM.

`O=C(CCN(Cc1cccnc1)Cc1ccc2c(c1)OCO2)NO` [Compound 15] had a Ki of 8.12 ± 0.34 µM. With `O=C(CCN(Cc1ccncc1)Cc1ccc2c(c1)OCO2)NO` [Compound 17] the figure was 7.58 ± 0.36 µM; with `O=C(CCN(Cc1ccncc1)Cc1ccc(Cl)c(O)c1F)NO` [Compound 18], 8.18 ± 0.29 µM.

The record behind these values is publication PMC7496240 (Chemmedchem, 2020).
